This note sets out measurements from ChEMBL document CHEMBL4017517, “Small Molecule Inhibitors Simultaneously Targeting Cancer Metabolism and Epigenetics: Discovery of Novel Nicotinamide Phosphoribosyltransferase (NAMPT) and Histone Deacetylase (HDAC) Dual Inhibitors” (J Med Chem, 2017).

Structures are written as SMILES. Calls of active or inactive are those of the source. The rule behind the calls is not given here.

The target of data set [1] is Histone deacetylase 1 (Homo sapiens, UniProt Q13547). The data set is described as follows: Inhibition of human recombinant HDAC1 (1 to 482 residues) expressed in Baculovirus using Ac-Leu-Gly-Lys(Ac)-AMC as substrate preincubated for 5 mins followed by substrate addition measured after 30 mins by fluorescence assay.
The test system of data set [2] is Mus musculus. As to the kind of experiment: Toxicity in BALB/C nude mouse xenografted with human HCT116 cells assessed as change in body weight at 25 mg/kg, po administered as single dose for 14 consecutive days measured during compound dosing. It is filed as organism-based. The following applies: in vivo. A digest of the protocol: (§1)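 Male BALB/C nude mice (18–20 g) bearing subcutaneous HCT116 right-axilla tumors; treatment started at about 100–300 mm³. Five mice per treatment, eight controls. Dosed po 25 mg/kg/day for 14 consecutive days as suspension in 0.5% carboxymethyl cellulose; controls got vehicle. Tumor volume (1/2 × length × width²) and body weight recorded every 3 days. Sacrifice day 30–33 post-implant.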
(In general: In xenograft studies the graft and the host belong to different species.)

Data set [3] has as its target Nicotinamide phosphoribosyltransferase (Homo sapiens, UniProt P43490). The data set is described as follows: Inhibition of human recombinant NAMPT using NAM as substrate preincubated for 5 mins followed by substrate addition measured after 15 mins by fluorescence assay.
Data set [4] has as its system HepG2. As to the kind of experiment: cells. The format is functional, cell-based. The settings on record: Homo sapiens, HepG2, 72 h.
Data set [5] concerns HCT-116. As to the kind of experiment: cells. The format is functional, cell-based. The following applies: Homo sapiens, HCT-116, 72 h.
Data set [6] has as its system HCT-116. The data set is described as follows: Antitumor activity against human HCT116 cells xenografted in BALB/C nude mouse assessed as tumor growth inhibition at 25 mg/kg, po administered as single dose for 14 consecutive days measured after 30 to 33 days post implantation. It is filed as functional, organism-based. In a few lines:
as §1

Data set [7] in a line: Cmax in BALB/C nude mouse at 25 mg/kg, po. The format is ADME, organism-based. Also noted: dose 25 mg/kg, route oral. The following applies: in vivo. In a few lines:
(§2)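 Mice given a single oral dose of 25 mg/kg. Plasma pharmacokinetics sampled to obtain terminal half-life and Cmax.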

Data set [8] in a line: Terminal half life in BALB/C nude mouse at 25 mg/kg, po. The format is ADME, organism-based. The settings on record: in vivo, read-out: beta t1/2 (converted). A digest of the protocol:
as §2

Data set [9] deals with MDA-MB-231. As to the kind of experiment: cells. The format is functional, cell-based. The following applies: Homo sapiens, MDA-MB-231, 72 h.
Data set [10] concerns HCT-116. The data set is described as follows: Antitumor activity against human HCT116 cells xenografted in BALB/C nude mouse assessed as tumor growth inhibition at 15 mg/kg, ip bid administered for 21 consecutive days measured after 30 to 33 days post implantation relative to control. The format is functional. The following applies: HCT-116, ip, read-out: TGI. In a few lines: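 HCT116 cells implanted subcutaneously in right axilla of male BALB/C nude mice (18–20 g). Dosing began at tumor volume about 100–300 mm³; five mice per treatment, eight controls. Given ip bid for 21 consecutive days in 0.1% Tween 80 in normal saline, with vehicle controls. Caliper volume TV = 1/2 × a × b² measured every 3 days. Mice sacrificed day 30–33 post-implant; TGI calculated at end of treatment.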

Nicotinamide phosphoribosyltransferase, sequence (P43490 whole entry): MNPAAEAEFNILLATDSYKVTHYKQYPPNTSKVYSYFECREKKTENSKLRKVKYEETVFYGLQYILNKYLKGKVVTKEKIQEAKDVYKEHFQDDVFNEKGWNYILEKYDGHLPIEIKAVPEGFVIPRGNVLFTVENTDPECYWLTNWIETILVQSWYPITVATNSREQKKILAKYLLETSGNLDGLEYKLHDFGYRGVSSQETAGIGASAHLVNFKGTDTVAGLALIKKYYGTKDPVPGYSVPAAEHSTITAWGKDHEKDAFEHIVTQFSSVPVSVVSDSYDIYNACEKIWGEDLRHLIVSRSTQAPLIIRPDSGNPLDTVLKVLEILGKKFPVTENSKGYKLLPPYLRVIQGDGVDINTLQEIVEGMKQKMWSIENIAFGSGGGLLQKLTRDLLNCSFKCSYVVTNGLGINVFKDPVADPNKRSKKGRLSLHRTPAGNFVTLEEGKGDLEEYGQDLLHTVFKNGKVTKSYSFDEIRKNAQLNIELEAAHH
Histone deacetylase 1, sequence (Q13547 whole entry, the tested form may be a part): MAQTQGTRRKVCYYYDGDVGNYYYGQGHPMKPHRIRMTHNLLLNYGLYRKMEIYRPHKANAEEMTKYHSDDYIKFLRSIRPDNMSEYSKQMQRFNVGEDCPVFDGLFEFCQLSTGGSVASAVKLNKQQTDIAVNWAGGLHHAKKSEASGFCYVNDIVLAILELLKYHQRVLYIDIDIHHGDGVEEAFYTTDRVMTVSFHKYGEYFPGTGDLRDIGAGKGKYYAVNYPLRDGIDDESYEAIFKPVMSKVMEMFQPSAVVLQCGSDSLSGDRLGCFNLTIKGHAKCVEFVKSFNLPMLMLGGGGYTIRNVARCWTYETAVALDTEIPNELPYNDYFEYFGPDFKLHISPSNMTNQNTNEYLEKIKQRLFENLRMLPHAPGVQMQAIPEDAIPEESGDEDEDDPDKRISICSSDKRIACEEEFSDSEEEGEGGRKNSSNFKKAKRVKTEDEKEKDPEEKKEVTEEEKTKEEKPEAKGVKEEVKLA

As for `Nc1ccccc1NC(=O)c1ccc(NC(=S)NCc2cccnc2)cc1`, the IC50 was 1600 nM in data set [1], 116 to 120 nM in data set [3], 4200 nM in data set [4] and 1000 nM in data set [5]. Further, the Activity result in [2] is reported as “Non-Toxic”. For the same molecule, the TGI entry in data set [6] is “Active”. For the same molecule, the highest concentration (Cmax) in data set [7] is 2300 nM. Further, the half-life in [8] is 1.8 h.

Turning to `O=C(/C=C/c1cccnc1)NCCCCC1CCN(C(=O)c2ccccc2)CC1` [DAPORINAD], the concentration for half-maximal inhibition (IC50) worked out at 1300 nM in [9], 890 nM in data set [4] and 1600 nM in data set [5]. Besides, in data set [10], the inhibition in vivo at 15 mg/kg is 39%.

Usually IC50 stands for the concentration needed to halve the response being measured. By Cmax is commonly meant the peak of the concentration-time curve.
